Reference: ChEMBL document CHEMBL1122319, “Substituted (2-phenoxyphenyl)acetic acids with antiinflammatory activity. 1” (J Med Chem, 1983)

Key:
Type in all cases: functional
Rattus norvegicus [1] = experiment: Reduction in paw swelling at 100 mg/kg po dose in rat using adjuvant arthritis test.
Rattus norvegicus [2] = species on record: Rattus norvegicus; experiment: (§1) Potency relative to [2-(2,4-Dichloro-phenoxy)-phenyl]-acetic acid in rat adjuvant arthritis test
Rattus norvegicus [3] = experiment: Reduction in paw swelling at 100 mg/kg po dose in rat using adjuvant arthritis test; value is +10 indicates exacerbation of paw swelling.
Rattus norvegicus [4] = experiment: Reduction in paw swelling at 100 mg/kg po dose in rat using adjuvant arthritis test; value is +23 indicates exacerbation of paw swelling.
Rattus norvegicus [5] = experiment: Reduction in paw swelling at 100 mg/kg po dose in rat using adjuvant arthritis test; value is +8 indicates exacerbation of paw swelling.
Rattus norvegicus [6] = experiment: Reduction in paw swelling at 100 mg/kg po dose in rat using adjuvant arthritis test; value is +14 indicates exacerbation of paw swelling.
Rattus norvegicus [7] = species on record: Rattus norvegicus; experiment: Minimum ulcerogenic dose(MUD) of the compound.
Rattus norvegicus [8] = species on record: Rattus norvegicus; experiment: Minimum ulcerogenic dose(MUD) of the compound;Value ranges from (400-800)
Rattus norvegicus [9] = experiment: Reduction in paw swelling at 100 mg/kg po dose in rat using adjuvant arthritis test; value is +6 indicates exacerbation of paw swelling.
Rattus norvegicus [10] = experiment: Reduction in paw swelling at 100 mg/kg po dose in rat using adjuvant arthritis test; value is +12 indicates exacerbation of paw swelling.
Rattus norvegicus [11] = experiment: Reduction in paw swelling at 100 mg/kg po dose in rat using adjuvant arthritis test; value is +9 indicates exacerbation of paw swelling.
Rattus norvegicus [12] = species on record: Rattus norvegicus; experiment: as §1; remark: listed apart in the source
Procedure, shortened: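 Established (therapeutic) adjuvant arthritis test in rats: the drug was given after arthritis had fully developed. Relative potency against the reference standard was derived from a three-dose-level assay based on paw volume changes.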

Rattus norvegicus [13] = experiment: Reduction in paw swelling at 100 mg/kg po dose in rat using adjuvant arthritis test; value is +1 indicates exacerbation of paw swelling.
Rattus norvegicus [14] = experiment: Reduction in paw swelling at 100 mg/kg po dose in rat using adjuvant arthritis test; value is +3 indicates exacerbation of paw swelling.
Rattus norvegicus [15] = experiment: Reduction in paw swelling at 100 mg/kg po dose in rat using adjuvant arthritis test; value is +7 indicates exacerbation of paw swelling.
Rattus norvegicus [16] = experiment: Reduction in paw swelling at 100 mg/kg po dose in rat using adjuvant arthritis test; value is +4 indicates exacerbation of paw swelling.
Rattus norvegicus [17] = experiment: Reduction in paw swelling at 100 mg/kg po dose in rat using adjuvant arthritis test; value is +13 indicates exacerbation of paw swelling.
Rattus norvegicus [18] = experiment: Reduction in paw swelling at 100 mg/kg po dose in rat using adjuvant arthritis test; value is +5 indicates exacerbation of paw swelling.
Rattus norvegicus [19] = experiment: Reduction in paw swelling at 100 mg/kg po dose in rat using adjuvant arthritis test; value is +20 indicates exacerbation of paw swelling.
Rattus norvegicus [20] = experiment: Reduction in paw swelling at 100 mg/kg po dose in rat using adjuvant arthritis test; value is +2 indicates exacerbation of paw swelling.

CCCCCc1ccc(Oc2ccc(C)cc2CC(=O)O)c(Cl)c1 gave a Reduction (Rattus norvegicus [1]) of 23 and a Relative potency (Rattus norvegicus [2]) of 0.3.
COc1cccc(Oc2ccc(C)cc2CC(=O)O)c1 gave a Reduction (Rattus norvegicus [3]) of 10.
With CCc1cc(Cl)ccc1Oc1ccc(C)cc1CC(=O)O the Reduction (Rattus norvegicus [1]) was 17 and the Relative potency (Rattus norvegicus [2]) was 0.4.
With Cc1ccc(Oc2ccc(Cl)cc2)c(CC(=O)O)c1 the Reduction (Rattus norvegicus [1]) was 9 and the Relative potency (Rattus norvegicus [2]) was 0.7.
OCCc1ccccc1Oc1ccc(Cl)cc1Cl gave a Reduction (Rattus norvegicus [1]) of 32 and a Relative potency (Rattus norvegicus [2]) of 0.7.
Work on Cc1ccc(Oc2c(Cl)cccc2CC(=O)O)c(Cl)c1 yielded a Reduction (Rattus norvegicus [4]) of 23.
In the case of CCCCc1ccc(Oc2ccc(C)cc2CC(=O)O)c(Cl)c1, the Reduction (Rattus norvegicus [1]) is reported as 25 and the Relative potency (Rattus norvegicus [2]) is reported as 0.9.
NC(=O)Cc1ccccc1Oc1ccc(Cl)cc1Cl was tested, and the Reduction (Rattus norvegicus [1]) was 33 and the Relative potency (Rattus norvegicus [2]) was 1.3.
Work on CCCCc1ccc(Oc2ccc(C)cc2Cl)c(CC(=O)O)c1 yielded a Reduction (Rattus norvegicus [5]) of 8.
Work on Cc1ccc(Oc2cc(C)c(C)cc2CC(=O)O)c(Cl)c1 yielded a Reduction (Rattus norvegicus [6]) of 14.
In the case of CCc1ccc(Oc2ccc(C)cc2CC(=O)O)c(Cl)c1, the Reduction (Rattus norvegicus [1]) is reported as 40, the Relative potency (Rattus norvegicus [2]) is reported as 1.1 and the MUD (Rattus norvegicus [7]) is reported as >800 mg/kg.
In the case of Cc1ccc(Oc2ccc(Cl)cc2Cl)c(CC(=O)O)c1, the Reduction (Rattus norvegicus [1]) is reported as 29 and the Relative potency (Rattus norvegicus [2]) is reported as 0.8.
With Cc1ccc(Oc2ccc(C(C)(C)C)cc2Cl)c(CC(=O)O)c1 the Reduction (Rattus norvegicus [1]) was 34, the Relative potency (Rattus norvegicus [2]) was 1.6 and the MUD (Rattus norvegicus [7]) was >500 mg/kg.
With CCC(C)c1ccc(Oc2ccc(C)cc2CC(=O)O)c(Cl)c1 (stereo not drawn) the Reduction (Rattus norvegicus [1]) was 42, the Relative potency (Rattus norvegicus [2]) was 3 and the MUD (Rattus norvegicus [8]) was 800 mg/kg.
Work on COc1ccc(Oc2ccc(C)cc2Cl)c(CC(=O)O)c1 yielded a Reduction (Rattus norvegicus [9]) of 6.
Cc1ccc(Oc2cc(Cl)ccc2C)c(CC(=O)O)c1 was tested, and the Reduction (Rattus norvegicus [1]) was 15 and the Relative potency (Rattus norvegicus [2]) was 0.2.
Work on COc1ccccc1Oc1ccccc1CC(=O)O yielded a Reduction (Rattus norvegicus [1]) of 38 and a Relative potency (Rattus norvegicus [2]) of 0.7.
COc1cc(Oc2ccc(C)cc2Cl)c(CC(=O)O)cc1C gave a Reduction (Rattus norvegicus [10]) of 12.
Cc1ccc(Oc2cccc(O)c2CC(=O)O)c(Cl)c1 was tested, and the Reduction (Rattus norvegicus [11]) was 9.
In the case of CCc1ccc(Oc2ccccc2CC(=O)O)c(Cl)c1, the Reduction (Rattus norvegicus [1]) is reported as 32 and the Relative potency (Rattus norvegicus [2]) is reported as 0.7.
With O=C(Cc1ccccc1Oc1ccc(Cl)cc1Cl)NO the Reduction (Rattus norvegicus [1]) was 28% and the Relative potency (Rattus norvegicus [12]) was 1.
Cc1ccc(Oc2cc(C)cc(C)c2C)c(CC(=O)O)c1 showed a Reduction (Rattus norvegicus [1]) of 11 and a Relative potency (Rattus norvegicus [2]) of 0.1.
Cc1ccc(Oc2cc(C)ccc2CC(=O)O)c(Cl)c1 showed a Reduction (Rattus norvegicus [13]) of 1.
With Cc1ccc(Oc2cc(C(F)(F)F)cc(C(F)(F)F)c2)c(CC(=O)O)c1 the Reduction (Rattus norvegicus [3]) was 10.
Cc1ccc(Oc2cc(C)c(Cl)cc2CC(=O)O)c(Cl)c1 was tested, and the Reduction (Rattus norvegicus [6]) was 14.
For Cc1ccc(Oc2cccc(O)c2)c(CC(=O)O)c1, the Reduction (Rattus norvegicus [14]) was 3.
For COc1ccc(CC(=O)O)c(Oc2ccc(C)cc2Cl)c1, the Reduction (Rattus norvegicus [6]) was 14.
Cc1ccc(Oc2c(C)cc(Cl)cc2Cl)c(CC(=O)O)c1 was tested, and the Reduction (Rattus norvegicus [1]) was 23 and the Relative potency (Rattus norvegicus [2]) was 0.3.
Work on Cc1ccc(Oc2cc(Cl)c(C)cc2CC(=O)O)c(Cl)c1 yielded a Reduction (Rattus norvegicus [15]) of 7.
Cc1cc(Oc2ccccc2CC(=O)O)c(Cl)c(C)c1Cl was tested, and the Reduction (Rattus norvegicus [1]) was 34 and the Relative potency (Rattus norvegicus [2]) was 1.2.
Nc1cc(Cl)ccc1Oc1ccccc1CC(=O)O was tested, and the Reduction (Rattus norvegicus [16]) was 4.
For CCCCCCCCCCCCc1ccc(Oc2ccc(C)cc2CC(=O)O)c(Cl)c1, the Reduction (Rattus norvegicus [1]) was 26% and the Relative potency (Rattus norvegicus [2]) was 0.3.
For O=C(O)/C=C/c1ccccc1Oc1ccc(Cl)cc1Cl, the Reduction (Rattus norvegicus [5]) was 8.
In the case of CCc1ccc(Oc2ccc(C)cc2Cl)c(CC(=O)O)c1, the Reduction (Rattus norvegicus [17]) is reported as 13.
With Cc1ccc(Oc2cc(C)c(C)cc2Cl)c(CC(=O)O)c1 the Reduction (Rattus norvegicus [1]) was 46 and the Relative potency (Rattus norvegicus [2]) was 0.4.
For Nc1ccc(Oc2ccccc2CC(=O)O)c(Cl)c1, the Reduction (Rattus norvegicus [18]) was 5.
With Cc1ccc(Oc2cc(O)ccc2CC(=O)O)c(Cl)c1 the Reduction (Rattus norvegicus [19]) was 20.
Compound Cc1ccc(Oc2ccc(C3CCCCC3)cc2Cl)c(CC(=O)O)c1 has a Reduction (Rattus norvegicus [20]) of 2.
With O=C(O)Cc1ccccc1Oc1ccc(Cl)cc1Cl [FENCLOFENAC] the Reduction (Rattus norvegicus [1]) was 36, the Relative potency (Rattus norvegicus [2]) was 1 and the MUD (Rattus norvegicus [8]) was 800 mg/kg.
